Data: ChEMBL document CHEMBL2169867, “Novel β-amino acid derivatives as inhibitors of cathepsin A” (J Med Chem, 2012)
pIC50: −log10 of the molar value. One block for each compound: values may come before it. Calls of active or inactive are those of the source. The calls are words filed in the database; no cut-off is given here.

Legend:
[1] = target: T1, Lysosomal protective protein (Homo sapiens, UniProt P10619); assay: Inhibition of human recombinant Myc-His10-tagged cathepsin A expressed in baculovirus infected Sf9 cells using BodipyFL labeled bradykinin as substrate incubated for 15 mins prior to substrate addition measured after 15 mins by fluorimetric analysis
T1 sequence (P10619 whole entry): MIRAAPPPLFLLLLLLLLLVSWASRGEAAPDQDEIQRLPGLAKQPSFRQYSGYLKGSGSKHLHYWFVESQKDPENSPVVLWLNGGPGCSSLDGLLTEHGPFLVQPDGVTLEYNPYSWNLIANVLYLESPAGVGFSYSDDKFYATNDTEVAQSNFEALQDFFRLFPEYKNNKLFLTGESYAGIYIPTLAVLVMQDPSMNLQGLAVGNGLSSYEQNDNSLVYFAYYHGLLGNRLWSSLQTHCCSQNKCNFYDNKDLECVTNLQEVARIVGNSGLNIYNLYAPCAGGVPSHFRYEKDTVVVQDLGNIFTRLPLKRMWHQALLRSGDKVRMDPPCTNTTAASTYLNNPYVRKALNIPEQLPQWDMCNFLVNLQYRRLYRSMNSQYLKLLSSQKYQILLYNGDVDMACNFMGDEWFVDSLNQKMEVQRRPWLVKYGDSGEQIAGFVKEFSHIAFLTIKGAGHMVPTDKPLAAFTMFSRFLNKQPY

[2] = Permeability across human Caco2 cells; assay type: ADME, cell-based; details: Caco-2, read-out: permeability
[3] = Cmax in Sprague-Dawley rat heart at 10 mg/kg, po; assay type: ADME, organism-based; set-up: dose 10 mg/kg, route oral
How it was run: (§1)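 Male Sprague-Dawley rats; single oral 10 mg/kg in glycofurol 75 (19%)/Cremophor RH40 (6%)/water (75%). Plasma and heart sampled at eight time points over 24 h, three animals per time point, nonserial design. Heart homogenized with water (2 g per 1 g tissue). Concentrations measured by LC-MS/MS with a structurally related internal standard; AUC(0-inf) taken from plasma concentration-time curves.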

[4] = Cmax in Sprague-Dawley rat plasma at 10 mg/kg, po; assay type: ADME, organism-based; set-up: dose 10 mg/kg, route oral; how it was run: as §1
Rattus norvegicus [5] = assay: Antihypertensive activity in Wistar rat assessed as bradykinin-dependent diuresis at 1 mg/kg, iv administered as bolus measured as urine flow rate (reference value: 11.6 uL/min); assay type: functional
Rattus norvegicus [6] = assay: Antihypertensive activity in Wistar rat assessed as increase in bradykinin level in urine at 30 mg/kg, po relative to vehicle-treated control; assay type: functional
How it was run: (§2)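 Male Wistar rats dosed po at 30 mg kg⁻¹ day⁻¹. Urine collected over 6 h before and after treatment. Bradykinin measured by commercial RIA; creatinine excretion also determined. Mean ± SEM, n = 9-10; paired t test.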

[7] = AUC (0 to infinity) in Sprague-Dawley rat heart at 10 mg/kg, po; assay type: ADME, organism-based; set-up: time infinity, dose 10 mg/kg, route oral; how it was run: as §1
Neprilysin = Neprilysin (Homo sapiens, UniProt P08473); assay: Inhibition of human recombinant NEP using Mca-RPPGFSAFK(Dnp)-OH as substrate incubated for 15 mins prior to substrate addition measured after 20 to 30 mins by fluorimetric analysis
Chain of Neprilysin (P08473 whole entry): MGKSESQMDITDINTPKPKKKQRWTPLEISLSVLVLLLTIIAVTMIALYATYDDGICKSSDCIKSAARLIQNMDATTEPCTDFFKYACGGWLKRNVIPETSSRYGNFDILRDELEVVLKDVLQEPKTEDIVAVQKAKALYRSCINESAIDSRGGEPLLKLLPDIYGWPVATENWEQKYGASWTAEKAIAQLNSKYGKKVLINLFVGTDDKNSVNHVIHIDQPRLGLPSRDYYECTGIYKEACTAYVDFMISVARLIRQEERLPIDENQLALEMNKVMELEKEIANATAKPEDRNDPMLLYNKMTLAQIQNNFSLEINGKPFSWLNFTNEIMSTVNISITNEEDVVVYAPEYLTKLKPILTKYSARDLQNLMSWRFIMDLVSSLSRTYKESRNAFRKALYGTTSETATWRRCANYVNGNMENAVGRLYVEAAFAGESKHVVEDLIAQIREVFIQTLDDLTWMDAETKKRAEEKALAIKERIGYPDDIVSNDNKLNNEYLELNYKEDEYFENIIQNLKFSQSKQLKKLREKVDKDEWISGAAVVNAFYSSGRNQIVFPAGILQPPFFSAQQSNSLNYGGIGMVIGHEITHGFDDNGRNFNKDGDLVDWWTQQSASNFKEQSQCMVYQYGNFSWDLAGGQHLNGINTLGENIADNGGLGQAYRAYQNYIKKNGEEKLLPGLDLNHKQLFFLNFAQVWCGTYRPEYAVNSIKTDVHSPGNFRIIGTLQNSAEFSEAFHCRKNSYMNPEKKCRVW
How it was run: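 Recombinant human NEP and inhibitor preincubated 15 min at room temperature in reaction buffer, then substrate added. Fluorescence read after 20-30 min at room temperature. % inhibition and IC50 calculated against internal high and low controls.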

[8] = AUC (0 to infinity) in Sprague-Dawley rat plasma at 10 mg/kg, po; assay type: ADME, organism-based; set-up: time infinity, dose 10 mg/kg, route oral; how it was run: as §1
Cytochrome P450 3A4 = Cytochrome P450 3A4 (Homo sapiens, UniProt P08684); assay: (§3) Induction of CYP3A4 relative to control; assay type: ADME
Chain of Cytochrome P450 3A4 (P08684 whole entry): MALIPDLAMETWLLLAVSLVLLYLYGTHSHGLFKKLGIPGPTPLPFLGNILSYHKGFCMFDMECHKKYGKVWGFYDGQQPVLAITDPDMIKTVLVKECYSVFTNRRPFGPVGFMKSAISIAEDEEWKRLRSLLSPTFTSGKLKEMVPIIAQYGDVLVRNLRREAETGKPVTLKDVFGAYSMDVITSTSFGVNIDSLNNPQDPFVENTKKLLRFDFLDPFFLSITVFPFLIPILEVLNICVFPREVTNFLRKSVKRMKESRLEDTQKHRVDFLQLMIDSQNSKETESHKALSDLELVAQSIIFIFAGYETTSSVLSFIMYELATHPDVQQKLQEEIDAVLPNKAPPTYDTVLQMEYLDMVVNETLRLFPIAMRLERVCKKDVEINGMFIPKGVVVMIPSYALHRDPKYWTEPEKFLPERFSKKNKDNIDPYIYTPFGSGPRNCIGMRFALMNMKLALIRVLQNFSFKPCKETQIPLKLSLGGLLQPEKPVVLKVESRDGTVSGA

Rattus norvegicus [9] = assay: Effect on glomerular filtration rate in Wistar rat assessed as change in creatinine excretion at 30 mg/kg, po relative to vehicle-treated control; assay type: functional, organism-based; set-up: dose 30 mg/kg; how it was run: as §2
CYP3A4 = CYP3A4 (Homo sapiens, UniProt P08684); assay: as §3; assay type: ADME; details: human
Chain of CYP3A4 (P08684 whole entry): as above

[10] = target: Cathepsin A (Homo sapiens); assay: Inhibition of cathepsin A
Mus musculus [11] = assay: Toxicity in B6.129P2-ApoE/J mouse assessed as body weight at 100 mg/kg/day, po administered BID after 4 weeks (reference value: 30.48 0.52 g); assay type: organism-based; set-up: route oral; details: in vivo, 672 h
Mus musculus [12] = assay: Ratio of left ventricular wet weight to body weight in B6.129P2-ApoE/J mouse at 100 mg/kg/day, po administered BID after 4 weeks (reference value: 5.99 0.28 mg/g); assay type: functional
Mus musculus [13] = assay: Cardioprotective activity against angiotensin 2-induced cardiac hypertrophy in B6.129P2-ApoE/J mouse assessed as left ventricular relaxation time at 100 mg/kg/day, po administered BID after 4 weeks (reference value: 8.73 0.41 ms); assay type: functional, Heart left ventricle
Mus musculus [14] = assay: Cardioprotective activity against angiotensin 2-induced cardiac hypertrophy in B6.129P2-ApoE/J mouse assessed as ejection fraction at 100 mg/kg/day, po administered BID after 4 weeks (reference value: 51.14 2.49 %); assay type: functional, Heart
Mus musculus [15] = assay: Cardioprotective activity against angiotensin 2-induced cardiac hypertrophy in B6.129P2-ApoE/J mouse assessed as left ventricular end diastolic pressure at 100 mg/kg/day, po administered BID after 4 weeks (reference value: 15.49 1.95 mmHg); assay type: functional, Heart left ventricle
Mus musculus [16] = assay: Cardioprotective activity against angiotensin 2-induced cardiac hypertrophy in B6.129P2-ApoE/J mouse assessed as left ventricular wet weight at 100 mg/kg/day, po administered BID after 4 weeks (reference value: 182.03 […]); assay type: functional, Heart left ventricle
Mus musculus [17] = assay: Cardioprotective activity against angiotensin 2-induced cardiac hypertrophy in B6.129P2-ApoE/J mouse assessed as left ventricular end systolic pressure at 100 mg/kg/day, po administered BID after 4 weeks (reference value: 139.36 9.79 mmHg); assay type: functional, Heart left ventricle
Mus musculus [18] = assay: Cardioprotective activity against angiotensin 2-induced cardiac hypertrophy in B6.129P2-ApoE/J mouse assessed as heart rate at 100 mg/kg/day, po administered BID after 4 weeks (reference value: 403.23 7.98 bpm); assay type: functional
Mus musculus [19] = assay: Cardioprotective activity against angiotensin 2-induced cardiac hypertrophy in B6.129P2-ApoE/J mouse assessed as mean arterial pressure at 100 mg/kg/day, po administered BID after 4 weeks (reference value: 99.03 6.82 mmHg); assay type: functional, Heart

pIC50 [1]: 7.15
SMILES: CC(C)(C)[C@H](O)COc1cc(C(=O)N[C@@H](CC(=O)O)c2ccc(Cl)cc2Cl)nn1-c1ccccc1F

Papp [2]: > 2 ×10⁻⁶ cm/s
pIC50 [1]: 7.22
SMILES: CC(C)(C)C(=O)COc1cc(C(=O)N[C@@H](CC(=O)O)c2ccc(Cl)cc2Cl)nn1-c1ccccc1F

Cmax [3]: 872 ng/mL
Papp [2]: > 2 ×10⁻⁶ cm/s
Cmax [4]: 2670 ng/mL
AUC(0-inf) [7]: 2600 ng·h/mL
pIC50 (Neprilysin): < 6.00
inhibition (Neprilysin): inactive
AUC(0-inf) [8]: 9300 ng·h/mL
pIC50 [1]: 7.30
Activity (Cytochrome P450 3A4): Not Active
SMILES: CC(C)(C)[C@@H](O)COc1cc(C(=O)N[C@@H](CC(=O)O)c2ccc(Cl)cc2Cl)nn1-c1ccccc1F
Activity (Rattus norvegicus [5]): 36.5 µL/min
fold change (FC) (Rattus norvegicus [6]): 2
Activity (Rattus norvegicus [9]): inactive

pIC50 [1]: 6.56
SMILES: Cc1ccc([C@H](CC(=O)O)NC(=O)c2cc(=O)n(-c3ccccc3F)[nH]2)cc1

pIC50 [1]: 6.70
SMILES: O=C(O)CC(NC(=O)c1cc(=O)n(-c2ccccc2)[nH]1)c1ccc(Oc2ccccc2)cc1 (racemic)

pIC50 [1]: 6.10
SMILES: Cc1ccc(C)c(-n2[nH]c(C(=O)NC(CC(=O)O)c3ccc(-c4ccccc4)cc3)cc2=O)c1 (racemic)

pIC50 (Neprilysin): 4.57
pIC50 [1]: 7.82
Emax (CYP3A4): 72%
pIC50 [10]: 7.82
SMILES: Cc1ccccc1[C@H](CC(=O)O)NC(=O)c1cc(OCC2CC2)n(-c2ccccc2F)n1

Papp [2]: > 2 ×10⁻⁶ cm/s
pIC50 [1]: 8.52
SMILES: Cc1ccccc1[C@H](CC(=O)O)NC(=O)c1cc(OCC(=O)C(C)(C)C)n(-c2ccccc2F)n1

pIC50 [1]: 6.99
SMILES: Cc1ccccc1[C@H](CC(=O)O)NC(=O)c1cc(=O)n(-c2cccc(Cl)c2)[nH]1

pIC50 [1]: 7.06
SMILES: Cc1ccccc1[C@H](CC(=O)O)NC(=O)c1cc(=O)n(-c2ccc(F)cc2)[nH]1

pIC50 [1]: 7.23
SMILES: Cc1ccccc1[C@H](CC(=O)O)NC(=O)c1cc(=O)n(-c2cccc(F)c2)[nH]1

pIC50 [1]: 7.52
SMILES: COc1c(F)c(C(=O)N[C@@H](CC(=O)O)c2ccccc2C)nn1-c1ccccc1F

pIC50 [1]: 7.00
SMILES: COc1cn(-c2ccccc2)nc1C(=O)N[C@@H](CC(=O)O)c1ccccc1C

pIC50 [1]: 7.15
SMILES: Cc1ccccc1[C@H](CC(=O)O)NC(=O)c1cc(=O)n(-c2ccccc2)[nH]1

pIC50 [1]: 6.96
SMILES: COc1c(Cl)c(C(=O)N[C@@H](CC(=O)O)c2ccccc2C)nn1-c1ccccc1F

pIC50 [1]: 5.27
SMILES: Cc1ccc(C)c(-n2[nH]c(C(=O)NC(CC(=O)O)c3ccc(F)cc3)cc2=O)c1 (racemic)

pIC50 (Neprilysin): 6.52
pIC50 [1]: < 4.52
SMILES: O=C(O)CC(NC(=O)c1cc(=O)n(-c2ccc(Cl)cc2)[nH]1)c1cc(Cl)ccc1Cl (racemic)

pIC50 [1]: 7.24
SMILES: Cc1ccccc1[C@H](CC(=O)O)NC(=O)c1cc(=O)n(-c2ccccc2Cl)[nH]1

pIC50 (Neprilysin): > 7.22
pIC50 [1]: 7.00
SMILES: O=C(O)CC(NC(=O)c1cc(=O)n(-c2ccccc2)[nH]1)c1cccc(Cl)c1Cl (racemic)

pIC50 [1]: 7.60
SMILES: O=C(O)CC(NC(=O)c1cc(=O)n(-c2ccccc2F)[nH]1)c1ccc(-c2ccc(F)cc2)cc1 (racemic)

SMILES: CC(=O)S[C@@H]1CC2=CC(=O)CC[C@]2(C)[C@H]2CC[C@@]3(C)[C@@H](CC[C@@]34CCC(=O)O4)[C@H]12 [SPIRONOLACTONE]
Activity (Mus musculus [11]): 28.84 g
Ratio (Mus musculus [12]): 5.07 mg/g
Time (Mus musculus [13]): 7.52 ms
Activity (Mus musculus [14]): 58.59%
Activity (Mus musculus [15]): 14.93 mmHg
Activity (Mus musculus [16]): 145.96 mg
Activity (Mus musculus [17]): 137.39 mmHg
Activity (Mus musculus [18]): 410.78 bpm
Activity (Mus musculus [19]): 103.99 mmHg

pIC50 [1]: 6.43
SMILES: O=C(O)C[C@H](NC(=O)c1cc(=O)n(-c2ccccc2F)[nH]1)c1ccccc1C(F)(F)F

pIC50 [1]: 7.82
Emax (CYP3A4): 51%
pIC50 [10]: 7.82
SMILES: CCOc1cc(C(=O)N[C@@H](CC(=O)O)c2ccccc2C)nn1-c1ccccc1F

pIC50 [1]: 6.96
SMILES: Cc1ccccc1[C@H](CC(=O)O)NC(=O)c1nn(-c2ccccc2)cc1O

Cmax [3]: 426 ng/mL
Papp [2]: > 2 ×10⁻⁶ cm/s
Cmax [4]: 1360 ng/mL
AUC(0-inf) [7]: 1600 ng·h/mL
pIC50 (Neprilysin): < 6.00
inhibition (Neprilysin): inactive
AUC(0-inf) [8]: 5300 ng·h/mL
Activity (Cytochrome P450 3A4): Not Active
SMILES: Cc1ccccc1[C@H](CC(=O)O)NC(=O)c1cc(OC[C@H](O)C(C)(C)C)n(-c2ccccc2F)n1
Activity (Rattus norvegicus [5]): 27.7 µL/min
fold change (FC) (Rattus norvegicus [6]): 2
Activity (Rattus norvegicus [9]): inactive

pIC50 [1]: 6.92
SMILES: O=C(O)CC(NC(=O)c1cc(=O)n(-c2ccc(F)cc2F)[nH]1)c1cccc(Cl)c1Cl (racemic)

pIC50 [1]: 6.45
SMILES: COc1ccccc1[C@H](CC(=O)O)NC(=O)c1cc(=O)n(-c2ccccc2F)[nH]1

pIC50 [1]: 6.60
SMILES: Cc1cccc([C@H](CC(=O)O)NC(=O)c2cc(=O)n(-c3ccccc3F)[nH]2)c1

pIC50 [1]: 8.00
SMILES: Cc1ccccc1[C@H](CC(=O)O)NC(=O)c1cc(OC[C@@H](O)C(C)(C)C)n(-c2ccccc2F)n1

pIC50 [1]: 6.65
SMILES: O=C(O)CC(NC(=O)c1cc(=O)n(-c2ccccc2F)[nH]1)c1ccccc1 (racemic)

pIC50 [1]: 5.11
SMILES: Cc1ccccc1[C@@H](CC(=O)O)NC(=O)c1cc(=O)n(-c2ccccc2)[nH]1

pIC50 [1]: 7.12
SMILES: Cc1ccc(F)cc1C(CC(=O)O)NC(=O)c1cc(=O)n(-c2ccccc2F)[nH]1 (racemic)
